Ecoli rRNA inh: selective bacterial rRNA inhibition in E. coli; GFP signal change (wild-type ribosome), % (no concentration beside the values); AID 720706; hit rate 1.6% among 350,000; E. coli WT GFP vs humanized-ribosome RFP mutants, fluorescence, 24 h; hits give low values; DMSO median 0, no signal -100;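 active = significant combined selectivity score with lowered wild-type GFP, culture density cut under 30%, mutant RFP and density less affected; inactive = any of these conditions unmet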
F508del corr: CFTR F508del correction in bronchial cells | hit rate 0.36% among 350,000 | activity (quench increase), % at 7.58 µM | CFBE cells, YFP halide quenching; stimulated with forskolin plus potentiator P3; % fluorescence drop versus neutral controls;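 active = mean added fluorescence quench of at least 8% versus neutral control, with both replicates also reaching 8%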;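 also: cells transiently co-express mutant CFTR-F508del with the halide-sensitive YFP; corrector assay measuring rescue of mutant channel to the surface after 24 h compound exposure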
CaV13 FRET inh: Primary screen for inhibitors of IQ motif and Ca2+-dependent inactivation inhibitor domain binding in CACNA1D, Förster resonance energy transfer in living cells, …; HEK cells, CFP/YFP FRET ICDI-IQ, plate reader, 10 min; percent FRET-ratio fall versus neutral wells; inhibition, % at 12.3 µM; hit rate 0.098% among 340,000;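 active = mean replicate inhibition of at least 30% and at least 1% of replicates passing that level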;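 also: 0% = median of the neutral control wells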
Cneo AK release: Cryptococcus neoformans lysis via adenylate kinase release | C. neoformans lysis, adenylate kinase release luminescence, 4 h; normalised: neutral wells 0, clomiphene wells 100 | hit rate 0.2% among 360,000 | lysis activity, % at 15 µM;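 active = mean lysis activity across replicates of at least 80%, whatever share of replicates individually reach that level; inactive = mean lysis activity below 80%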
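Material: C. neoformans cells; Schedule: 4 h static compound exposure, 37 °C, read 1 h post-reagent; Measured by: adenylate kinase release luminescence; Read-out: signal increase indicating cell lysis; Controls: Clomiphene as positive lysis control.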
Numbers without * were called inactive; nt = no result shown. Rows were chosen to be rich in hits. Some 1.7% of all compounds tested hit in one or more screens of this group.

SMILES | Ecoli rRNA inh | F508del corr | CaV13 FRET inh | Cneo AK release
CNc1ccc2c3c(cccc13)C(=O)N(C)C2=O | 112 | 20* | -10 | nt
O=C(C[C@H]1C[C@H]2c3cc(NC(=O)Cc4ccncc4)ccc3O[C@H]2[C@H](CO)O1)NCc1cc(F)ccc1F | 0 | 0 | nt | 4
O=C(Nc1ccc2nc3n(c(=O)c2c1)CCCCC3)c1c(F)ccc([N+](=O)[O-])c1F | -22* | -1 | -5 | -1
CCOc1cc(OCC)c(C(C)=O)cc1OCC | -2 | 8.4* | nt | 6
COc1cnc(-c2ccccc2)c(-c2ccccc2)n1 | -32* | 1 | 0 | -5
Cc1ccc(-c2csc(NCCn3c(-c4ccncc4)nc4cc(C(F)(F)F)ccc43)n2)cc1 | 10 | -3 | -10 | -2
CC(=O)Oc1cc(C(=O)OCC(=O)NC23CC4CC(CC(C4)C2)C3)cc(OC(C)=O)c1OC(C)=O | -34 | 10* | -6 | -1
Clc1ccccc1Cn1nnc(-c2ccccc2)n1 | -6 | 3 | -5 | nt
CCCn1c(SCC(=O)Nc2ccccc2N2CCCCC2)nc2c1c(=O)n(C)c(=O)n2C | -29* | 6 | -7 | 0
CC(=O)NC[C@@H]1[C@@H](c2ccc(C3=CCCC3)cc2)[C@@H](CO)N1C(=O)NC(C)C | -3 | 1 | nt | 112*
C[C@H](CO)N1C[C@H](C)[C@H](CN(C)C(=O)Nc2ccc3c(c2)OCO3)Oc2ncc(C#CC(C)(C)O)cc2C1=O | 6 | -2 | nt | 113*
CCN(CC)S(=O)(=O)c1cccc(NC(=O)c2ccc(SC)cc2OC)c1 | -25* | -1 | -20 | 0
O=C(CN1CCCCCC1)Nc1ccccc1Oc1ccccc1 | -41* | -1 | 6 | 1
O=C(Nc1ccccc1)N[C@H]1CC[C@H](CCNC(=O)c2ccccc2F)O[C@@H]1CO | 2 | 0 | nt | 0
CC(C)CC(COCc1ccc(C(F)(F)F)cc1)N1CCN(C(=O)c2ccc(C(F)(F)F)cc2)CCC1=O (stereo not drawn) | 4 | -2 | -5 | 4
C[C@@H]1CN([C@H](C)CO)C(=O)c2cc(NC(=O)Nc3cccc4ccccc34)ccc2O[C@@H]1CN(C)C(=O)Nc1ccccc1 | 1 | 1 | nt | 103*
Cc1noc(C)c1NC(=O)N(C)C[C@H]1OCCCC[C@@H](C)Oc2ccc(NC(=O)Nc3ccc4c(c3)OCO4)cc2C(=O)N([C@H](C)CO)C[C@@H]1C | 4 | 0 | nt | -3
C[C@@H]1CN([C@@H](C)CO)C(=O)c2cc(NC(=O)C3CC3)ccc2O[C@H]1CN(C)Cc1ccc2c(c1)OCO2 | 5 | 1 | nt | 101*
O=[N+]([O-])c1ccccc1/C=C\C=N\N1CCN(c2ccccc2)CC1 | -17 | -1 | -5 | 0
O=C(C[C@H]1C[C@@H]2c3cc(NS(=O)(=O)c4ccccc4)ccc3O[C@@H]2[C@@H](CO)O1)N1CCOCC1 | 0 | 0 | nt | -1
COC(=O)c1cc(C(=O)N2CCN(c3cccc(Cl)c3)CC2)cc([N+](=O)[O-])c1 | -9 | 8.7* | -3 | nt
C[C@@H]1CN([C@H](C)CO)C(=O)c2cc(NS(C)(=O)=O)ccc2O[C@@H]1CN(C)Cc1ccc(Cl)c(Cl)c1 | -6 | 4 | nt | 4
C[C@@H]1CN([C@H](C)CO)C(=O)c2cc(NC(=O)Cc3cn(C)c4ccccc34)ccc2O[C@@H]1CN(C)Cc1ccc(Cl)c(Cl)c1 | 7 | 8.1* | nt | 0
COc1ccc2c3c([nH]c2c1)[C@@H](CO)N(C(=O)Cc1ccccc1)CC31CCN(C(=O)Nc2ccccc2F)CC1 | -2 | -2 | nt | nt
CO[C@@H]1CN(C)C(=O)c2ccc(NC(=O)C3CC3)cc2OC[C@H](C)N(C(=O)c2ccncc2)C[C@H]1C | 3 | 2 | nt | 81*
SMILES | Ecoli rRNA inh | F508del corr | CaV13 FRET inh | Cneo AK release
O=C(Nc1ccc(NC(=O)N2CCN(c3ccccc3O)CC2)cc1)N1CCN(c2ccccc2O)CC1 | -20* | -1 | -2 | 0
Cc1ccc(-n2ncc3c2CCCC3NC(=O)c2ccccc2N2CCOCC2)cc1C (stereo not drawn) | -43 | 3 | -5 | -4
COc1ccc2c(=O)c(C(=O)NCc3ccccc3)c[nH]c2c1 | -2 | -2 | -1 | -2
Cc1ccccc1C(=O)Nc1ccc(C(=O)N/N=C/c2ccncc2)cc1 | -29* | -1 | 13 | nt
CC1CCN(c2ccc3nnc(CCC(=O)Nc4cccc(F)c4)n3n2)CC1 | -30* | -1 | -3 | 0
CC(=O)NCCCC(=O)NN1C(=S)N(Cc2ccccc2)C(=O)C1CC(=O)Nc1cccc(C)c1 (stereo not drawn) | -22* | 0 | -6 | nt
Cc1csc(N/N=C/c2ccccn2)n1 | -32* | 1 | -5 | nt
O=C(N[C@@H]1CC[C@@H](CCNS(=O)(=O)c2ccc(F)cc2)O[C@@H]1CO)c1cccnc1 | -1 | 0 | nt | 0
CC(C)CN(C(=O)COC(=O)c1cccc2ccccc12)c1c(N)n(Cc2ccccc2)c(=O)[nH]c1=O | 9 | -1 | -5 | nt
COc1ccc(S(=O)(=O)Nc2ccc3c(c2)C(=O)N([C@H](C)CO)C[C@H](C)[C@H](CN(C)C(=O)Nc2ccccc2)O3)cc1 | -4 | 0 | nt | 90*
CC(=O)c1c(C)[nH]c(C(=O)OCc2nnc(-c3ccc([N+](=O)[O-])cc3)o2)c1C | -5 | 9.2* | -7 | -1
COc1ccc(NC(=O)Nc2ccc3c(c2)C(=O)N([C@H](C)CO)C[C@@H](C)[C@@H](CN(C)C(=O)Nc2c(C)noc2C)O3)cc1 | 6 | -1 | nt | -3
COCC(=O)Nc1ccc2c(c1)C(=O)N(C)C[C@H](OC)[C@@H](C)CN(Cc1cncnc1)[C@H](C)CO2 | 2 | -3 | nt | -4
CN(C)c1cccc(C(=O)OCC(=O)N2CCc3ccccc3C2)c1 | -30* | 0 | -6 | nt
CC(C)NC(=O)Nc1ccc2c(c1)CC(=O)N([C@@H](C)CO)C[C@@H](C)[C@H](CN(C)C(=O)Nc1ccc3c(c1)OCO3)O2 | 5 | 3 | nt | 85*
Cn1c(SCc2nc(-c3ccc(Br)cc3)no2)nnc1-c1ccco1 | nt | nt | -4 | 0
C[C@H](NC(=O)C[C@H]1CC[C@H]2[C@@H](COC[C@H](O)CN2C(=O)Nc2cccc(F)c2)O1)c1ccccc1 | -13 | 1 | nt | -8
Cc1cc(Sc2nnc(N)s2)c2ccccc2n1 | 7 | 4 | 0 | nt
Cc1ccc(CSCC(=O)N(C)CC(=O)Nc2c(Cl)cccc2Cl)cc1 | 0 | -3 | -3 | 1
CN(C)CC(=O)N[C@@H]1CC[C@@H](CC(=O)O)O[C@H]1CO | nt | 0 | nt | nt
CCc1nc2ccc(C(=O)NCCOc3ccc(OC)cc3)cn2c1N(C)Cc1ccc(N(C)C)cc1 | -23* | -3 | -6 | -1
COC(=O)c1ccccc1-c1c2ccc(=N)cc-2oc2cc(N)ccc12 | 64 | 62* | -13 | -1
COc1cccc(CNC(=O)CN2c3cccc4cccc(c34)S2(=O)=O)c1 | -37* | -1 | -6 | -1
COc1cc(C(F)(F)F)c(C(=O)N(C)Cc2ccc(Cl)c(Cl)c2)cn1 | -22* | 3 | -5 | 0
O=C(O)c1ccc2c(c1)N(Cc1ccc(F)cc1)C(=O)c1ccccc1S2 | -20* | 0 | -5 | -1

Source: PubChem BioAssay (Broad Institute)
